The target in data set [1] is T1, Coagulation factor VII (Homo sapiens, UniProt P08709).
T1 sequence (P08709 whole entry): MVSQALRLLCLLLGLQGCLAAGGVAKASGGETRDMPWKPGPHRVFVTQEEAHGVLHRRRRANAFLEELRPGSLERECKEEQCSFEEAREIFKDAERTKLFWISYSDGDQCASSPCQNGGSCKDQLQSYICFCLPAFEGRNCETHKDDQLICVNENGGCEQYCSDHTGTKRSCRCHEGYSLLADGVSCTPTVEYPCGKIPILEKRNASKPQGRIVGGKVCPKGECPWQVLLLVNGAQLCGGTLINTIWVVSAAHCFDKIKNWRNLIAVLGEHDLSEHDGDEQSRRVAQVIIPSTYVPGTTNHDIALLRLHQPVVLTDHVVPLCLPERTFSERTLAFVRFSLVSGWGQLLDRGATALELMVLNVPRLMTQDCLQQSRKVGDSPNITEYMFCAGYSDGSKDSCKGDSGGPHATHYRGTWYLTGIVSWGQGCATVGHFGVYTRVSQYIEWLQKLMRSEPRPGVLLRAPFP
In words: The compound was tested for inhibition of human coagulation factor VII.

Data set [2] deals with Urokinase-type plasminogen activator (Homo sapiens, UniProt P00749). In words: The compound was tested for inhibition of human urokinase type plasminogen activator (microPa).
Data set [3] concerns the target Trypsin (Homo sapiens, UniProt P07477+P07478+P35030). In words: The compound was tested for inhibition of human trypsin. In kind it is protein assay.
Data set [4] has as its target Coagulation factor X (Homo sapiens, UniProt P00742). The experiment in a line: Binding affinity against human coagulation factor X.
Data set [5] has as its target Plasma kallikrein (Homo sapiens, UniProt P03952). In words: The compound was tested for inhibition of human p-kallikrein.
Data set [6] deals with Prothrombin (Homo sapiens, UniProt P00734). The experiment in a line: The compound was tested for inhibition of human thrombin.
The target of data set [7] is Tissue-type plasminogen activator (Homo sapiens, UniProt P00750). The experiment in a line: The compound was tested for inhibition of human tissue plasminogen activator.
Tissue-type plasminogen activator, sequence (P00750 whole entry): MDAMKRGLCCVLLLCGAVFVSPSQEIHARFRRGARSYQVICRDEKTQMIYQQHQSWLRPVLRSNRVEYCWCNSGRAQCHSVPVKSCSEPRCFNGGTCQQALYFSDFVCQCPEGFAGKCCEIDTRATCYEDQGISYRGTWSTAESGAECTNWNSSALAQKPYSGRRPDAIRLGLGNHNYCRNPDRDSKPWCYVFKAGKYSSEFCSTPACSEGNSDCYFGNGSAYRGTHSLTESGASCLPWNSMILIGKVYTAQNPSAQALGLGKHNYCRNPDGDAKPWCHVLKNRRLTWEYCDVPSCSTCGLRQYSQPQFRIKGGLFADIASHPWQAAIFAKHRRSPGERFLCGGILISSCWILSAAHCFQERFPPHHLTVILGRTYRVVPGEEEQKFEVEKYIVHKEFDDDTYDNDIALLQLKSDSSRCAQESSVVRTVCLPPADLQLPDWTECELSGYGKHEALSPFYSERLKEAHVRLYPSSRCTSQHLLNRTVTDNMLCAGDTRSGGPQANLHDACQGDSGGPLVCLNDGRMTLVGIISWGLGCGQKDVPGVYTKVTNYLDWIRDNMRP
Data set [8] in a line: Volume of distribution in Sprague-Dawley Rat (Wt 294) was determined after iv administration at a dose of 2 mg/kg. More on the design: dose 2 mg/kg, route intravenous. The conditions noted are these: in vivo, read-out: Vc. In kind it is ADME, organism-based. An outline of the steps:
(§1)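 Male Sprague-Dawley rats, three per group, received a single IV tail-vein bolus in 40% PEG400/H2O (1 or 2 mg/mL). Jugular blood was drawn into heparin at several times up to 24 h. Plasma was held at −80 °C, then assayed by LC-MS/MS against standard curves of 1–10000 ng/mL (LOQ 6 ng/mL). Parameters are mean ± SD; AUC runs 0 to infinity; volume of distribution is central compartment.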

A short description of data set [9]: Volume of distribution at steady state in Sprague-Dawley Rat (Wt 294) was determined after iv administration at a dose of 2 mg/kg. In kind it is ADME, organism-based. The arrangement: dose 2 mg/kg, route intravenous. The settings on record: in vivo, read-out: Vss. The procedure, abridged:
as §1

The nature of data set [10]: Mean residence time of compound in Sprague-Dawley Rat (Wt 294) was determined after iv administration at a dose of 2 mg/kg. In kind it is ADME, organism-based. More on the design: dose 2 mg/kg, route intravenous. The settings on record: in vivo. An outline of the steps: as §1
Data set [11] can be described thus: Plasma clearance of compound in Sprague-Dawley Rat (Wt 294) was determined after iv administration at a dose of 2 mg/kg. In kind it is ADME, organism-based. More on the design: dose 2 mg/kg, route intravenous. The settings on record: read-out: Clp. An outline of the steps:
as §1

The subject of data set [12] is Rattus norvegicus. In words: Integrated area under the plasma concentration in Sprague-Dawley Rat (Wt 294) was determined after iv administration at a dose of 2 mg/kg. In kind it is ADME, organism-based. The arrangement: dose 2 mg/kg, route intravenous. The conditions noted are these: in vivo. An outline of the steps:
as §1

Data set [13] can be described thus: terminal half-life in Sprague-Dawley Rat (Wt 294) was determined after iv administration at a dose of 2 mg/kg. In kind it is ADME, organism-based. The settings on record: in vivo. More on the design: dose 2 mg/kg, route intravenous. An outline of the steps: as §1
Data set [14] in a line: Plasma clearance of compound in Sprague-Dawley Rat (Wt 286) was determined after iv administration at a dose of 1 mg/kg. In kind it is ADME, organism-based. The arrangement: dose 1 mg/kg, route intravenous. The settings on record: read-out: Clp. An outline of the steps: as §1
Data set [15] in a line: terminal half-life in Sprague-Dawley Rat (Wt 286) was determined after iv administration at a dose of 1 mg/kg. In kind it is ADME, organism-based. More on the design: dose 1 mg/kg, route intravenous. The conditions noted are these: in vivo. The procedure, abridged: as §1
In data set [16] the test system is Rattus norvegicus. The experiment in a line: Area undercurve in Sprague-Dawley Rat (Wt 286) was determined after iv administration at a dose of 1 mg/kg. The arrangement: dose 1 mg/kg, route intravenous. In kind it is ADME, organism-based. The settings on record: in vivo. An outline of the steps:
as §1

Data set [17] is described as follows: Volume of distribution in Sprague-Dawley Rat (Wt 286) was determined after iv administration at a dose of 1 mg/kg. In kind it is ADME, organism-based. More on the design: dose 1 mg/kg, route intravenous. The settings on record: in vivo, read-out: Vc. An outline of the steps: as §1
The nature of data set [18]: Volume of distribution at steady state in Sprague-Dawley Rat (Wt 286) was determined after iv administration at a dose of 1 mg/kg. In kind it is ADME, organism-based. The arrangement: dose 1 mg/kg, route intravenous. The conditions noted are these: in vivo, read-out: Vss. An outline of the steps:
as §1

The nature of data set [19]: mean residence time in Sprague-Dawley Rat (Wt 286) was determined after iv administration at a dose of 1 mg/kg. The settings on record: in vivo. The arrangement: dose 1 mg/kg, route intravenous. In kind it is ADME, organism-based. The procedure, abridged: as §1

Experimental findings from ChEMBL document CHEMBL1134679, “Exploiting subsite S1 of trypsin-like serine proteases for selectivity: potent and selective inhibitors of urokinase-type plasminogen activator” (J Med Chem, 2001) are described below.

Some results are limits rather than exact numbers.

Plasma kallikrein, sequence (P03952 20-390 limits assumed): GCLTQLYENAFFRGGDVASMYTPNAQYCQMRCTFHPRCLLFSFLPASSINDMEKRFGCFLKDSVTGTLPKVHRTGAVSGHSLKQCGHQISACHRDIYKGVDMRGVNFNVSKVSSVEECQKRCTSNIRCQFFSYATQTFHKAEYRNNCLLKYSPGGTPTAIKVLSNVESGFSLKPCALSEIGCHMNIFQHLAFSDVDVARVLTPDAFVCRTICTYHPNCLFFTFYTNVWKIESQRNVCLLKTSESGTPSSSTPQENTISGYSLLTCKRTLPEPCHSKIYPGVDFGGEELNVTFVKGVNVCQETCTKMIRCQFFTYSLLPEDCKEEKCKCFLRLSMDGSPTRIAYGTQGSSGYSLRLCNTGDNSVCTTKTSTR
Plasma kallikrein, sequence (P03952 391-638 limits assumed): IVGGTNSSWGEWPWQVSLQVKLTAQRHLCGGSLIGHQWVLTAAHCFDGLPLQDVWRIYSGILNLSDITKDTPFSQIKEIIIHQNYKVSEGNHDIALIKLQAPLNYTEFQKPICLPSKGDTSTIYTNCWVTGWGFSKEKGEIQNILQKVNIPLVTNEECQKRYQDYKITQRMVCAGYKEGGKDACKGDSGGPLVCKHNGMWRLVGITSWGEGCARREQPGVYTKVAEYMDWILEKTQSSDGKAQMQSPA
Coagulation factor X, sequence (P00742 41-179 limits assumed): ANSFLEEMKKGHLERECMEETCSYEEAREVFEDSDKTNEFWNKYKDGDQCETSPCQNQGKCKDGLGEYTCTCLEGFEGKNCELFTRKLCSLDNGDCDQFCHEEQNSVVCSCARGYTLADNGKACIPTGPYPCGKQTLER
Coagulation factor X, sequence (P00742 235-488 limits assumed): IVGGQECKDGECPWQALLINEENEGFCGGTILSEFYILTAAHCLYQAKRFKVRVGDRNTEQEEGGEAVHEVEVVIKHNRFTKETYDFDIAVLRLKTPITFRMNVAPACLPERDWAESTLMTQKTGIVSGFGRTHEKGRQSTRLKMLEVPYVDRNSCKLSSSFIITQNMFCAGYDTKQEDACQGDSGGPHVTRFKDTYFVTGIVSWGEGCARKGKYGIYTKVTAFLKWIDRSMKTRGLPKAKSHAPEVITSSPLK

For the compound `COc1cc2[nH]c(-c3cccc(-c4ccccc4)c3O)cc2cc1C(=N)N`, the Ki (as a rule, a measure of affinity in units of concentration, obtained from inhibition or displacement) in data set [1] is 16 µM; in data set [2], 0.36 µM; in data set [3], 14 µM; in data set [4] it was 26 µM; in [5] it was 0.6 µM; in data set [6] it was above 75 µM.
On to `Cc1cc2[nH]c(-c3cccc(-c4ccccc4)c3O)cc2cc1C(=N)N`, for which the inhibition constant Ki in data set [1] was 7 µM; in data set [2], 0.1 µM; in data set [3], 1.6 µM; in [4] it was above 75 µM; in [7], 39 µM; in data set [5], 4.8 µM. Also, in data set [6], the inhibitory constant (Ki) was above 75 µM.
For `N=C(N)c1ccc2[nH]c(-c3cccc(-c4ccccc4)c3O)cc2c1Cl`, the inhibitory constant (Ki) in data set [1] amounted to 5.5 µM; in data set [2], 0.49 µM; in data set [3], 4.7 µM; in data set [4], 5.2 µM; in data set [7] it was 3.3 µM; in data set [5], 1.3 µM. Further, affinity in data set [6] was put at a Ki of 65 µM.
For `N=C(N)c1cc2cc(-c3cccc(-c4ccccc4)c3O)[nH]c2cc1O`, the Ki in [1] was above 75 µM; in [3], 50 µM; in data set [4], above 75 µM; in [5], 1.3 µM; in [6], above 75 µM.
`N=C(N)c1cc2cc(-c3cccc(-c4ccccc4)c3O)[nH]c2cc1Cl`: the Vd in [8] stood at 0.346 L/kg; in data set [9], 7.7 L/kg. Further, the mean residence time MRT – broadly, a mean duration of stay, worked out from the concentration-time curve – in [10] is 2.17 h. In addition, the clearance in data set [11] is 59 mL/min/kg. The AUC (commonly concentration integrated over time) in data set [12] came to 1.42 µM·h. The half-life (as a rule, the time needed for the level to fall by half in the phase considered) in data set [13] came to 3.15 h.
Take `N=C(N)c1cc2cc(-c3cccc(-c4ccccc4)c3O)[nH]c2cc1F`: the Ki came out at 0.75 µM in [1], 1.1 µM in data set [3], 0.11 µM in data set [5] and 7.5 µM in data set [6].
For the compound `N=C(N)c1ccc2[nH]c(-c3cccc(-c4ccccc4)c3O)cc2c1`, the clearance in data set [14] came out at 121 mL/min/kg. Moreover, the Ki in data set [1] is 0.16 µM; in data set [3], 0.13 µM; in [5], 0.0019 µM. Further, the half-life in data set [15] stood at 1.7 h. Further, the exposure (AUC) in data set [16] came to 0.4 µM·h. The Vd in [17] is 1.56 L/kg; in [18], 11.9 L/kg. The compound further had an MRT in data set [19] of 1.77 h.
